Assays:
advanced solid tumors = test: Tumor response by RECIST; format: in vivo, human; conditions: for partial responses (PRs): melanoma patients
Method in brief: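 Oral test compound was given once daily at 60 mg (21/7) or 100 mg (14/14) in 28-day cycles. Patients with measurable lesions had CT at screening and about every 8 weeks, assessed by RECIST. CR/PR was confirmed 4 weeks after first documentation. Archival tissue was typed for BRAF V600, NRAS Q61 and KRAS G12/13 mutations. Responses were summarized as frequency counts and percentages.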

[1] = system: patients with advanced solid tumors; test: Phase Ia dose escalation/expansion: safety, DLT, MTD, adverse events; conditions: oral once daily
Plasma pharmacokinetics = format: in vivo, human; conditions: for half-life: human, plasma; for CL/F apparent plasma clearance: steady state, geometric mean (%CV)
Method in brief: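 Advanced solid tumor patients took oral test compound capsules once daily on 21-day on/7-day off or 14-day on/14-day off schedules in 28-day cycles. Serial plasma was sampled after the first dose (Day 1) and last dose (Day 21 or 14) of Cycle 1, plus pre-dose on Day 1 of later cycles. Analysis was by validated LC-MS/MS with noncompartmental analysis. Racc = Day 21 AUC0–24/Day 1 AUC0–24.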

[2] = system: patients with advanced solid tumors; conditions: in vivo
[3] = system: RAS- or RAF-mutant FDG-PET-avid tumors; test: FDG-PET pharmacodynamic; format: in vivo, human; conditions: Cycle 1 Day 10–14 (on drug); 60-mg (21/7) MTD; 8 of 17
[4] = system: phosphorylation of ERK1/2 in cell lines harboring KRAS or BRAF mutations; conditions: cited from earlier work

Compound: O=C(c1ccc(F)c(F)c1Nc1ccc(I)cc1F)N1CC(O)([C@@H]2CCCCN2)C1 [cobimetinib]
- RECIST responses (advanced solid tumors; 28 patients with KRAS-mutant colorectal cancer): no responses
- patients with prolonged stable disease (SD) of five months or greater (advanced solid tumors; all tumor types): five
- partial responses (PRs) (advanced solid tumors; 60 mg on the 21/7 dosing schedule): three
- partial responses (PRs) (advanced solid tumors; 100 mg 14/14 dosing schedule): three
- duration of stable disease (advanced solid tumors; patient with adenoid cystic carcinoma): 7 months
- duration of stable disease (advanced solid tumors; patient with carcinoid): ≥ 47 months
- duration of stable disease (advanced solid tumors; patient with esophageal tumor): 6 months
- duration of stable disease (advanced solid tumors; patient with non-small cell lung cancer): 13 months
- median time on cobimetinib of responders (advanced solid tumors; seven responders, range 42–721+ days): 280 days
- maximum tolerated dose (MTD) ([1]; 14/14 dosing schedule): 100 mg
- maximum tolerated dose (MTD) ([1]; 21/7 dosing schedule): 60 mg
- exposure vs dose (Plasma pharmacokinetics; from 0.05 mg/kg (approximately 3.5 mg for a 70-kg adult) to 100 mg): dose-proportional
- half-life (Plasma pharmacokinetics; oral, 100 mg, t1/2 elimination half-life, 100 mg (14/14), geometric mean (range), n 13): 2.25 days
- half-life (Plasma pharmacokinetics; oral, mean terminal half-life, across all doses): 2.04 days
- half-life (Plasma pharmacokinetics; oral, terminal half-life, range, across all doses): 0.958 to 3.33 days
- median tmax (Plasma pharmacokinetics; oral, all cohorts): one to three
- CL/F apparent plasma clearance (Plasma pharmacokinetics; 60 mg (21/7), n 37): 13.8 (61) L/h
- CL/F apparent plasma clearance (Plasma pharmacokinetics; 100 mg (14/14), n 18): 14.8 (92) L/h
- incidence of edema ([2]; human): 34%
- incidence of treatment-related rash ([2]; human): 54%
- median onset of rash ([2]; human): 12 days
- median rash duration ([2]; human): 20 days
- patients with Grade ≥ 2 central serous retinopathy (CSR) ([2]; human): 5%
- patients with at least one SAE, regardless of causality ([2]; human): 42%
- patients with at least one treatment-related AE ([2]; human): 90%
- patients with dose reductions due to treatment-related rash ([2]; human): 4%
- patients with gastrointestinal disorder SAEs, regardless of causality ([2]; human): 14%
- patients with treatment-related AEs that led to dose reductions or interruption ([2]; human): 25%
- treatment-related AEs that were Grade 1–2 ([2]; human): 72%
- treatment-related rash that was Grade 1 or 2 ([2]; human): 94%
- patients who experienced DLTs [2]: four
- retinal vein occlusion [2]: no reports
- reversibility of visual adverse events [2]: reversible and resolved within one week
- symptomatic decreases in LVEF [2]: No events
- FDG-PET metabolic response rate [3]: 47%
- effect on ERK1/2 phosphorylation [4]: inhibits the phosphorylation of ERK1/2

From paper PMC6863157 (Investigational new drugs, 2016)
